The record followed here is ChEMBL document CHEMBL1806372, “Cytotoxic ring A-modified steroid analogues derived from Grundmann's ketone” (Eur J Med Chem, 2011).

Format in all cases: functional
One test relates to Burkholderia gladioli. Briefly: Antibacterial activity against Pseudomonas antimicrobica assessed as zone of inhibition at 5 uL and 32 degC after 36 hrs by disk diffusion method. Summed up:
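Disc diffusion on AC agar, each strain spread evenly over the medium; test compounds given as 1% (w/v) DMSO solutions. Plates covered and incubated 36 h at 32 °C, then the diameter of the zone of inhibited growth measured in mm. Tetracycline served as antibacterial reference.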
(In agar diffusion tests the substance spreads into inoculated agar from a disc or well.)

A further test relates to OVCAR-3. The experiment in a line: Cytotoxicity against human OVCAR3 cells after 48 hrs by sulforhodamine B assay. To be noted: OVCAR-3, 48 h, read-out: LC50 (the source's name). Summed up:
(§1)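 NCI 60 human tumour cell line panel run to the NCI protocol. GI50, TGI and LC50 come from log concentration vs % growth inhibition curves for each cell line. Lines insensitive at the top concentration are reported with ">".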

The subject of the next test is MDA-MB-231. The experiment in a line: Growth inhibition of human MDA-MB-231 cells after 48 hrs by sulforhodamine B assay. Particulars: MDA-MB-231, 48 h. Summed up: (§2)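 GI50, TGI and LC50 were derived from log concentration versus % growth inhibition curves for each cell line. GI50 is the concentration giving a 50% decrease in net cell growth. Insensitive lines are reported as greater than the highest concentration.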
A general note: Sulforhodamine B stains cellular protein and so reports cell mass.

In a further test the test system is SK-MEL-28. The experiment in a line: Cytotoxicity against human SK-MEL-28 cells after 48 hrs by sulforhodamine B assay. To be noted: SK-MEL-28, 48 h, read-out: LC50 (the source's name). Summed up:
as §1

Another test has as its system TK-10. The experiment in a line: Growth inhibition of human TK10 cells after 48 hrs by sulforhodamine B assay. To be noted: TK-10, 48 h. The procedure, abridged:
(§3)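 NCI 60-cell panel five-dose assay. GI50, TGI and LC50 are derived from log concentration versus % growth inhibition curves. Cell lines insensitive at the top concentration are given a ">" prefix.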

A further test concerns SK-OV-3. Briefly: Growth inhibition of human SKOV3 cells after 48 hrs by sulforhodamine B assay. To be noted: SK-OV-3, 48 h. The procedure, abridged: as §3
Test [1] has as its system MCF7. The experiment in a line: Growth inhibition of human MCF7 cells after 48 hrs by sulforhodamine B assay. To be noted: MCF7, 48 h. Summed up:
as §2

In test [2] the test system is HCT-116. Briefly: Cytotoxicity against human HCT116 cells after 48 hrs by sulforhodamine B assay. Particulars: HCT-116, 48 h, read-out: LC50 (the source's name). Summed up:
as §1

Test [3] deals with HCT-116. The experiment in a line: Growth inhibition of human HCT116 cells after 48 hrs by sulforhodamine B assay. To be noted: HCT-116, 48 h. The procedure, abridged: (§4)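 From log concentration versus % growth curves, GI50 (50% decrease in net growth), TGI (total growth inhibition) and LC50 (net 50% loss of initial cells) are derived for each line.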
The next test has as its system HCT-15. Briefly: Growth inhibition of human HCT15 cells after 48 hrs by sulforhodamine B assay. To be noted: HCT-15, 48 h. Summed up: as §4
The subject of another test is COLO 205. Briefly: Cytotoxicity against human COLO205 cells after 48 hrs by sulforhodamine B assay. Particulars: COLO 205, 48 h, read-out: LC50 (the source's name). Summed up: as §1
The test system of test [4] is SK-MEL-5. The experiment in a line: Growth inhibition of human SK-MEL-5 cells after 48 hrs by sulforhodamine B assay. Particulars: SK-MEL-5, 48 h. The procedure, abridged:
as §2

The test system of a further test is ACHN. Briefly: Cytotoxicity against human ACHN cells after 48 hrs by sulforhodamine B assay. Particulars: read-out: LC50 (the source's name). The procedure, abridged: as §1
The next test relates to MDA-MB-468. Briefly: Cytotoxicity against human MDA-MB-468 cells after 48 hrs by sulforhodamine B assay. To be noted: MDA-MB-468, 48 h, read-out: LC50 (the source's name). Summed up: as §1
The subject of a further test is CAKI-1. The experiment in a line: Cytotoxicity against human Caki1 cells after 48 hrs by sulforhodamine B assay. Particulars: CAKI-1, 48 h, read-out: LC50 (the source's name). Summed up:
as §1

In test [5] the test system is SK-MEL-5. The experiment in a line: Cytotoxicity against human SK-MEL-5 cells after 48 hrs by sulforhodamine B assay. Particulars: SK-MEL-5, 48 h, read-out: LC50 (the source's name). The procedure, abridged:
as §1

The next test deals with A498. The experiment in a line: Cytotoxicity against human A498 cells after 48 hrs by sulforhodamine B assay. Particulars: A498, 48 h, read-out: LC50 (the source's name). Summed up: as §1
A further test concerns RXF 393. Briefly: Cytotoxicity against human RXF393 cells after 48 hrs by sulforhodamine B assay. To be noted: RXF 393, 48 h, read-out: LC50 (the source's name). Summed up:
as §1

A further test concerns HOP-92. Briefly: Cytotoxicity against human HOP92 cells after 48 hrs by sulforhodamine B assay. Particulars: HOP-92, 48 h, read-out: LC50 (the source's name). The procedure, abridged:
as §1

In the next test the test system is U-251. The experiment in a line: Cytotoxicity against human U251 cells after 48 hrs by sulforhodamine B assay. To be noted: U-251, 48 h, read-out: LC50 (the source's name).
Test [6] concerns MCF7. The experiment in a line: Cytotoxicity against human MCF7 cells after 48 hrs by sulforhodamine B assay. To be noted: MCF7, 48 h, read-out: LC50 (the source's name). Summed up: as §1
For another test, the system named is 786-0. The experiment in a line: Cytotoxicity against human 786-0 cells after 48 hrs by sulforhodamine B assay. To be noted: 786-0, 48 h, read-out: LC50 (the source's name). The procedure, abridged:
as §1

Calls of active or inactive are those of the source. No cut-off for these calls is given here. A value given as a limit tells only on which side of the number the result lay.

As a reminder, the GI50 is the concentration at which growth is held to half of that of the control. Low readings indicate more potent growth inhibition, high ones less potent growth inhibition. Usually TGI stands for the concentration at which net growth stops. Low readings indicate more potent growth arrest, high ones less potent growth arrest. As for `CC(C)CCC[C@@H](C)[C@H]1CC[C@H]2C3=CC[C@@H]4C(=O)C=CC(=O)[C@@H]4[C@@H]3CC[C@]12C`, the “diameter of the inhibition zone (DIZ)” value in the test on Burkholderia gladioli is “inactive”. Further, the CC50 with OVCAR-3 is over 100000 nM; with SK-MEL-28 it was over 100000 nM; in the test on HCT-116 [2], over 3910 nM; in the test on COLO 205, over 536 nM. The GI50 with MDA-MB-231 was 343 nM; with TK-10 it was 2650 nM; in the test on SK-OV-3 it was 688 nM; in the test on MCF7 [1], 112 nM; in the test with HCT-116 [3], 55 nM; in the test with HCT-15, 212 nM. Besides, in the test on SK-MEL-5 [4], the GI50 worked out at 309 nM. Further, the concentration for total growth inhibition (TGI) with MDA-MB-231 was 1760 nM; with TK-10 it was over 100000 nM; in the test with MCF7 [1] it was 757 nM; in the test on HCT-116 [3], 1030 nM; in the test with SK-MEL-5 [4], 1000 nM.

For `CC(C)CCC[C@@H](C)[C@H]1CC[C@H]2C3=CCn4c(=O)ccc(=O)n4[C@@H]3CC[C@]12C`, the CC50 in the test with ACHN came out at 5190 nM; with OVCAR-3, 4780 nM; in the test on SK-MEL-28, 4140 nM; in the test with MDA-MB-468, 9420 nM; in the test on CAKI-1, 3470 nM; in the test on SK-MEL-5 [5], 4520 nM. In addition, the CC50 in the test on A498 was found to be 4870 nM; with HCT-116 [2], 594 nM; in the test on RXF 393, 5430 nM; with HOP-92, 3760 nM; in the test on COLO 205, 2360 nM; with U-251 it was 4180 nM. The CC50 in the test on MCF7 [6] is 4260 nM; with 786-0, 4430 nM. Also, the GI50 in the test on MDA-MB-231 was 1040 nM; with TK-10, 356 nM; with SK-OV-3 it was 1630 nM; in the test with MCF7 [1], 285 nM; in the test with HCT-116 [3], 142 nM; in the test on HCT-15, 418 nM. For the same compound, in the test with SK-MEL-5 [4], it took 563 nM to inhibit growth by half (GI50). Moreover, the TGI with MDA-MB-231 amounted to 2540 nM; in the test with TK-10, 1260 nM; with SK-OV-3, 2990 nM; in the test with MCF7 [1], 1240 nM; in the test with HCT-116 [3], 291 nM; in the test on HCT-15, 2220 nM. Net growth in the test on SK-MEL-5 [4] stopped (TGI) at 1830 nM.
